Bioassay records (PubChem BioAssay)
Sampled rows, rich in hits. Any-hit rate of the full collection: about 4%.
TAAR1 antagonist: human TAAR1 antagonists, primary screen, Fluo-8 calcium fluorescence, CHO RD-HGA16 cells. Trace amine-associated receptor 1 (Homo sapiens), Q96RJ0. antagonist. inhibition, % at 3 µM. 1.5% of 360,000 active. AID 624466, 2012;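 active = inhibition above a per-plate cutoff, the mean inhibition of test compounds on that plate plus 3 SD, cut at about 49% in these data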
Target sequence (Q96RJ0 whole entry, looked up): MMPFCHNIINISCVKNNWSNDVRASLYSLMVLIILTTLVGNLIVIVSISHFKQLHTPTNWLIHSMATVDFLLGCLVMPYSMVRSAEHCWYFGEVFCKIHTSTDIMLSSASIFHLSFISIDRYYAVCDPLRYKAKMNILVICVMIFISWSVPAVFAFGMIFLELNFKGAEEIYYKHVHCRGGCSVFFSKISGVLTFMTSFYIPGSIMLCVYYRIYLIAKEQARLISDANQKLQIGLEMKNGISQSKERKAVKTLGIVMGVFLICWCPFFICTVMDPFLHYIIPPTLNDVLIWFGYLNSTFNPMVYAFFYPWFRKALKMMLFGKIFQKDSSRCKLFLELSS
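Assay system: RD-HGA16 CHO cells with stable hTAAR1 and Gα16 / Reagent: EC80 β-phenethylamine stimulus / Doses: 3 µM, single point / Timing: dye loading 75 min at 37 °C, then 30 min room temperature / Measured by: Fluo-8 intracellular calcium dye fluorescence, real-time kinetic reads / Controls: vehicle wells and EC80 agonist wells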
TAAR1 ag: human TAAR1 agonists, primary screen, Fluo-8 calcium fluorescence, CHO RD-HGA16 cells. activation, % at 3 µM. 0.99% of 360,000 active. vehicle wells 0%, saturating PEA agonist 100%;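 active = activation above the mean activation of all test compounds in the run plus 3 SD, cut at about 38% in these data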
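System: CHO-derived RD-HGA16 cells with stable Gα16 and human TAAR1 / Times: 17-24 h plating, Fluo-8 75 min 37 °C, 30 min RT / Technique: calcium-sensitive Fluo-8 signal, excitation 470-495, emission 515-575 nm / Measure: % activation relative to PEA EC100 response / Benchmarks: DMSO and PEA EC100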
OX1R antag-1: antagonists of human orexin 1 receptor (OX1R) | AID 485270, 2010 | Orexin/Hypocretin receptor type 1 (Homo sapiens), O43613 | inhibition, % at 6.6 µM | OX1R-expressing cells, FRET antagonist read-out | 1.8% of 330,000 active; in the data active = inhibition mostly above about 38%, no sharp cut-off; inactive = mostly below about 40%
OX1R antag-2: OX1R (HCRTR1) antagonists, primary screen, fluorescence, CHO/OX1R cells, Fluo-8 calcium, orexin A. Fluo-8 calcium fluorescence. inhibition, % at 5 µM. 0.43% of 330,000 active;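 active = inhibition above its plate's threshold, mean inhibition of all tested compounds on the plate plus 3 SD, cut at about 37% in these data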
CHO parental Ca: ATP-evoked calcium signal inhibitors, parental CHO, primary screen, counter-screen for OX1R antagonist project, cell-based, fluorescence, Fluo-8 calcium dye; inhibition, % at 5.6 µM; 0.63% of 330,000 active; parental CHO-K1, ATP-induced calcium, Fluo-8 fluorescence; AID 463079, 2010;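 active = inhibition above that plate's mean sample inhibition plus 3 SD, cut at about 26% in these data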
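Measured by: calcium-sensitive Fluo-8 fluorescence / Test system: CHO parental line / Controls: ATP-challenged DMSO wells low, unchallenged DMSO wells high / Measure: % inhibition / Compound: single nominal dose of 5.6 µM per compound / Replicates: single well per compound, no replicates / Reagent: ATP as calcium-mobilizing challenge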
A number is an active result; i = inactive; nt = not tested or not shown.

SMILES | TAAR1 antagonist | TAAR1 ag | OX1R antag-1 | OX1R antag-2 | CHO parental Ca
CCC(NC(=S)NCc1ccc(F)cc1)c1ccc(C(C)C)cc1 (stereo not drawn) | i | i | i | i | 42
CC(C)(C)c1ccc(OCCC(=O)Nc2cccc(S(=O)(=O)NC3=NCCCCC3)c2)cc1 | i | i | nt | nt | nt
CCOC(=O)c1c(NC(=O)C2=COCCO2)sc2c1CCN(C(=O)OC)C2 | i | i | i | i | i
COc1ccc(C(=O)/C=C/Nc2ccc(S(=O)(=O)Nc3cccc(C(C)=O)c3)cc2)cc1 | 56 | i | 71 | 47 | 36
CCn1cc(Cl)c(C(=O)N2N=C(c3ccc4ccccc4c3)CC2c2ccccc2O)n1 (stereo not drawn) | i | i | i | i | 60
CS(=O)(=O)c1cccc(C(=O)OCC(=O)NC(=O)Nc2ccccc2F)c1 | i | i | i | i | i
Cc1ccc(NC(=O)NCC2CCN(Cc3cccc(Cl)c3)CC2)cc1Cl | i | 42 | i | i | i
COc1ccccc1CNS(=O)(=O)c1ccc(-c2cc(C)no2)cc1 | i | i | 66 | i | i
Cc1cc(C)cc(Nc2ccc([N+](=O)[O-])nc2[N+](=O)[O-])c1 | i | i | 61 | i | i
CNC[C@H](Cc1ccccc1)NC[C@@H](Cc1cccc2ccccc12)NCCc1ccc(C)cc1 | 50.3 | 43.2 | i | i | i
COc1ccc(NC(=O)c2cccc(N3C(=O)C4C5C=CC(C5)C4C3=O)c2)cc1Cl (stereo not drawn) | i | i | i | i | i
CC(C)C(C)NC(=O)Cn1cnc2c(oc3ccccc32)c1=O (stereo not drawn) | i | i | i | i | i
CC(C)C[C@H](NC(=O)c1nc[nH]c1C(=O)NC1CCN(C(=O)OC(C)(C)C)CC1)C(=O)OCc1ccccc1 | i | i | i | i | 34
O=C(N[C@H](Cc1ccccc1)C(=O)NCc1ccco1)[C@H]1O[C@@H](n2ccc(=O)[nH]c2=O)[C@H](O)[C@@H]1O | i | i | nt | nt | nt
CCCCCCCCCCCCCCCC[N+](C)(C)CCN(Cc1ccc(OC)cc1)c1ncccn1 | nt | nt | i | 46.2 | 64.2
CCOC(=O)c1c(C)[nH]c(C(=O)N(C)CC(=O)Nc2ccc(OC)cc2)c1C | i | i | i | i | i
COc1ccc(OC)c(NC(=O)c2cc(S(=O)(=O)NCc3ccco3)ccc2F)c1 | i | i | i | i | i
Cc1cc(Br)ccc1-n1[nH]c(C)c(C=Nc2cccc3nsnc23)c1=O | i | i | i | i | i
CNC(=O)c1cc(S(=O)(=O)N2CC(C)OC(C)C2)ccc1N1CCOCC1 (stereo not drawn) | i | i | nt | nt | nt
O=C1NC(=S)N(C(=O)c2ccc(F)cc2)/C1=C/c1ccccc1 | i | i | i | i | i
Cc1ccc2c(c1)COc1c3ccc(C(=O)NCCO)cc3nn1-2 | i | i | 61 | i | i
Cc1cc2c(cc1S(=O)(=O)N1CCN(c3ccccc3)CC1)OCCN2C | i | i | i | i | 33.6
CCC(C)c1ccc(NC(=S)NCCn2cc(Cl)cn2)cc1 (stereo not drawn) | i | i | i | i | 45.1
CN(CC(=O)Nc1c(Cl)cccc1Cl)C(=O)c1ccccc1-c1nc2ccccc2s1 | i | i | i | i | i
O=C(NC1CCCC1)C(NS(=O)(=O)c1cccc2nsnc12)c1ccccc1 (stereo not drawn) | i | i | 53 | i | i
SMILES | TAAR1 antagonist | TAAR1 ag | OX1R antag-1 | OX1R antag-2 | CHO parental Ca
COc1ccc(CCN(Cc2cccs2)S(=O)(=O)c2ccc(-n3cnnn3)cc2)cc1OC | i | i | i | i | i
COC(=O)c1cc(S(=O)(=O)NCC2CCN(C(=O)C(=O)c3cc4ccccc4o3)CC2)cs1 | i | i | nt | nt | nt
CC(C)c1ccc(OCC(O)CNC(C)c2ccccc2)cc1 (stereo not drawn) | i | 57 | i | i | i
Cc1ccc(CNC(=O)[C@H]2O[C@@H](n3cnc4c(N)ncnc43)[C@H](O)[C@@H]2O)o1 | i | i | nt | nt | nt
CCOc1ccc(-c2c(C(=O)N/N=C/c3ccc(C)s3)nnn2-c2nonc2N)cc1 | nt | nt | i | i | i
CN(C)S(=O)(=O)c1cccc(NC(=O)COC(=O)[C@H](Cc2ccccc2)NC(=O)c2ccco2)c1 | 55 | i | i | i | i
O=C(CSC1=Nc2ccccc2C2CC=NN12)Nc1ccc2c(c1)OCO2 (stereo not drawn) | i | i | nt | nt | nt
O=C(NCCCn1ccnc1)c1ccc(OCC(F)(F)F)cc1 | i | i | i | i | i
C[C@@H](O)CNC(=O)c1[nH]cnc1C(=O)Nc1ccc(CNC(=O)OC(C)(C)C)cc1 | 49 | i | nt | nt | nt
CCCN1C(=O)/C(=C/c2ccc(C)o2)NC1=S | nt | nt | i | i | i
CCOc1ccccc1NC(=O)C(Sc1nnc2ccccn12)c1ccccc1 (stereo not drawn) | i | i | 41 | i | i
Cc1cc(NC(=O)c2ccc3nccnc3c2)ccc1Br | i | i | 48 | i | i
Cc1ccc(NC(=O)COC(=O)C2CC3C=CC2C3)cc1S(=O)(=O)N1CCCCC1 (stereo not drawn) | i | i | i | i | i
O=C(NCc1ccccc1)[C@@H]1CCCN1C(=O)[C@H]1CCCN1C(=O)c1cccc(F)c1 | i | i | nt | nt | nt
Cc1ccc(/C=N\NC(=O)c2cc([N+](=O)[O-])cc([N+](=O)[O-])c2)o1 | i | i | 65 | i | i
CC(C)=CCc1c(O)ccc(C(=O)Cc2ccccc2)c1O | i | 40 | i | i | i
COc1cc(C#Cc2c(-c3cncn3C)n(C)c3ccc(-c4ccc(CN5CCOCC5)cc4)cc23)cc(OC)c1 | 56 | i | i | i | i
CC(CNC(=O)c1ccccc1Cl)NC(=O)c1ccccc1Cl (stereo not drawn) | i | i | i | i | i
NC(=O)c1cc(-c2ccccc2)nc(N2CCOCC2)n1 | i | i | i | i | i
C[C@@H]1CN([C@H](C)CO)S(=O)(=O)c2ccc(Br)cc2O[C@H]1CN(C)C(=O)C1CCCCC1 | i | i | nt | nt | nt
O=[N+]([O-])c1ccc(C[n+]2cccc3c4ccccc4ccc32)cc1 | i | i | 49 | i | i
CCc1ccc(-c2cc(C)no2)cc1S(=O)(=O)NCc1ccccc1OC | i | i | i | i | i
c1ccc(CCc2ccccc2-c2nc(-c3cccnc3)no2)cc1 | i | i | i | i | i
Cc1nnc(SCc2cc([N+](=O)[O-])cc3c2OCOC3)n(N)c1=O | i | i | i | i | i
NNC(=O)c1[nH]c2ccc([N+](=O)[O-])cc2c1-c1ccccc1 | i | i | i | i | i
O=C(N[C@@H](Cc1cccnc1)C(=O)N1CCC[C@H]1C(=O)NCc1ccccc1)c1ccccc1 | i | i | nt | nt | nt
Cc1ccn2cc(-c3cccc(NC(=O)c4cccs4)c3)nc2c1 | i | i | 75 | i | i
O=C1C2C3C=CC(C3)C2C(=O)N1c1cccc(-c2nc3ccccc3o2)c1 (stereo not drawn) | i | i | i | i | i
